Laboratory results as given in ChEMBL document CHEMBL3046353, “Synthesis and fungicidal activity of some 5-membered heterocyclic derivatives containing benzimidazoles” (1993).
Calls of active or inactive are those of the source. The rule behind the calls is not given here.

Assays:
Rhizoctonia solani = assay: Fungicidal activity against Rhizoctonia solani at 500 ppm after 7 days by poisoned food technique; assay type: functional; settings: 168 h, read-out: GI
Outline: (§1)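 Cultures kept on potato dextrose agar. Each compound, dissolved in acetone, was added to potato dextrose agar at a final 500 ppm (w/v) (poisoned food technique). A disc cut from the periphery of a seven-day-old culture was inoculated onto each set. Control sets held potato dextrose agar only. The read-out is percentage inhibition of fungal growth relative to control.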

Musca domestica = assay: Insecticidal activity against Musca domestica (house fly); assay type: functional, organism-based
Avena sativa [1] = assay: Herbicidal activity against Avena sativa under paddy conditions; assay type: functional, organism-based
Sagittaria latifolia [2] = assay: Pre-emergence herbicidal activity against Sagittaria latifolia (broadleaf arrowhead); assay type: functional, organism-based
Schoenoplectus acutus [3] = assay: Pre-emergence herbicidal activity against Schoenoplectus acutus (hardstem bulrush); assay type: functional, organism-based
Sagittaria latifolia [4] = assay: Post-emergence herbicidal activity against Sagittaria latifolia (broadleaf arrowhead); assay type: functional, organism-based
Oryza sativa [5] = assay: Pre-emergence herbicidal activity against Oryza sativa (rice); assay type: functional, organism-based
Oryza sativa [6] = assay: Post-emergence herbicidal activity against Oryza sativa (rice); assay type: functional, organism-based
Avena sativa [7] = assay: Post-emergence herbicidal activity against Avena sativa; assay type: functional, organism-based
Echinochloa crus-galli [8] = assay: Herbicidal activity against Echinochloa crus-galli (barnyard grass) under paddy conditions; assay type: functional, organism-based
Convolvulaceae [9] = assay: Herbicidal activity against Convolvulaceae (morning glory family) under paddy conditions; assay type: functional, organism-based
Convolvulaceae [10] = assay: Pre-emergence herbicidal activity against Convolvulaceae (morning glory family); assay type: functional, organism-based
Abutilon theophrasti [11] = assay: Post-emergence herbicidal activity against Abutilon theophrasti (velvetleaf); assay type: functional, organism-based
Echinochloa crus-galli [12] = assay: Pre-emergence herbicidal activity against Echinochloa crus-galli (barnyard grass); assay type: functional, organism-based
Avena sativa [13] = assay: Pre-emergence herbicidal activity against Avena sativa; assay type: functional, organism-based
Abutilon theophrasti [14] = assay: Pre-emergence herbicidal activity against Abutilon theophrasti (velvetleaf); assay type: functional, organism-based
Tetranychus cinnabarinus = assay: Insecticidal activity against Tetranychus cinnabarinus (carmine spider mite); assay type: functional, organism-based
Schoenoplectus acutus [15] = assay: Post-emergence herbicidal activity against Schoenoplectus acutus (hardstem bulrush); assay type: functional, organism-based
Sagittaria latifolia [16] = assay: Herbicidal activity against Sagittaria latifolia (broadleaf arrowhead) under paddy conditions; assay type: functional, organism-based
Echinochloa crus-galli [17] = assay: Post-emergence herbicidal activity against Echinochloa crus-galli (barnyard grass); assay type: functional, organism-based
Convolvulaceae [18] = assay: Post-emergence herbicidal activity against Convolvulaceae (morning glory family); assay type: functional, organism-based
Culex pipiens pallens = assay: Insecticidal activity against Culex pipiens pallens (mosquito) at 3 to 5 ppm; assay type: functional, organism-based
Spodoptera litura = assay: Insecticidal activity against Spodoptera litura; assay type: functional, organism-based
Oryza sativa [19] = assay: Herbicidal activity against Oryza sativa (rice) under paddy conditions; assay type: functional, organism-based
Schoenoplectus acutus [20] = assay: Herbicidal activity against Schoenoplectus acutus (hardstem bulrush) under paddy conditions; assay type: functional, organism-based
Helminthosporium = assay: Fungicidal activity against Helminthosporium oryzae at 500 ppm after 7 days by poisoned food technique; assay type: functional; settings: 168 h, read-out: GI; outline: as §1

SMILES	inhibition of growth at 500 ppm (Rhizoctonia solani)	Activity (Musca domestica)	Activity (Avena sativa [1])	Activity (Sagittaria latifolia [2])	Activity (Schoenoplectus acutus [3])	Activity (Sagittaria latifolia [4])	Activity (Oryza sativa [5])	Activity (Oryza sativa [6])	Activity (Avena sativa [7])	Activity (Echinochloa crus-galli [8])	Activity (Convolvulaceae [9])	Activity (Convolvulaceae [10])	Activity (Abutilon theophrasti [11])	Activity (Echinochloa crus-galli [12])	Activity (Avena sativa [13])	Activity (Abutilon theophrasti [14])	Activity (Tetranychus cinnabarinus)	Activity (Schoenoplectus acutus [15])	Activity (Sagittaria latifolia [16])	Activity (Echinochloa crus-galli [17])	also measured
Clc1cccc(-c2nnc(SCc3nc4ccccc4[nH]3)o2)c1	69.4%	inactive	inactive	inactive	inactive	inactive	inactive	inactive	inactive	inactive	inactive	inactive	inactive	inactive	inactive	inactive	inactive	inactive	inactive	inactive	Activity (Convolvulaceae [18]): inactive; Activity (Culex pipiens pallens): Active; Activity (Spodoptera litura): inactive; Activity (Oryza sativa [19]): inactive; Activity (Schoenoplectus acutus [20]): inactive; inhibition of growth at 500 ppm (Helminthosporium): 89.7%
Nn1c(SCc2nc3ccccc3[nH]2)nnc1-c1ccc(Cl)cc1	20%	inactive	inactive	inactive	inactive	inactive	inactive	inactive	inactive	inactive	inactive	inactive	inactive	inactive	inactive	inactive	inactive	inactive	inactive	inactive	Activity (Convolvulaceae [18]): inactive; Activity (Culex pipiens pallens): Active; Activity (Spodoptera litura): inactive; Activity (Oryza sativa [19]): inactive; Activity (Schoenoplectus acutus [20]): inactive; inhibition of growth at 500 ppm (Helminthosporium): 45.3%
c1ccc(-c2nnc(SCc3nc4ccccc4[nH]3)o2)cc1	65.2%	inactive	inactive	inactive	inactive	inactive	inactive	inactive	inactive	inactive	inactive	inactive	inactive	inactive	inactive	inactive	inactive	inactive	inactive	inactive	Activity (Convolvulaceae [18]): inactive; Activity (Culex pipiens pallens): Active; Activity (Spodoptera litura): inactive; Activity (Oryza sativa [19]): inactive; Activity (Schoenoplectus acutus [20]): inactive; inhibition of growth at 500 ppm (Helminthosporium): 73.5%
Clc1ccc(-c2nnc(SCc3nc4ccccc4[nH]3)s2)cc1	39%	inactive	inactive	inactive	inactive	inactive	inactive	inactive	inactive	inactive	inactive	inactive	inactive	inactive	inactive	inactive	inactive	inactive	inactive	inactive	Activity (Convolvulaceae [18]): inactive; Activity (Culex pipiens pallens): Active; Activity (Spodoptera litura): inactive; Activity (Oryza sativa [19]): inactive; Activity (Schoenoplectus acutus [20]): inactive; inhibition of growth at 500 ppm (Helminthosporium): 52.5%
Nn1c(SCc2nc3ccccc3[nH]2)nnc1-c1cccc(Cl)c1	61.2%	inactive	inactive	inactive	inactive	inactive	inactive	inactive	inactive	inactive	inactive	inactive	inactive	inactive	inactive	inactive	inactive	inactive	inactive	inactive	Activity (Convolvulaceae [18]): inactive; Activity (Culex pipiens pallens): Active; Activity (Spodoptera litura): inactive; Activity (Oryza sativa [19]): inactive; Activity (Schoenoplectus acutus [20]): inactive; inhibition of growth at 500 ppm (Helminthosporium): 89.3%
Cc1ccc2[nH]c(CSc3nnc(-c4ccccc4)o3)nc2c1	61.3%	inactive	inactive	inactive	inactive	inactive	inactive	inactive	inactive	inactive	inactive	inactive	inactive	inactive	inactive	inactive	inactive	inactive	inactive	inactive	Activity (Convolvulaceae [18]): inactive; Activity (Culex pipiens pallens): Active; Activity (Spodoptera litura): inactive; Activity (Oryza sativa [19]): inactive; Activity (Schoenoplectus acutus [20]): inactive; inhibition of growth at 500 ppm (Helminthosporium): 65.3%
Cc1ccc2[nH]c(CSc3nnc(-c4cccc(Cl)c4)s3)nc2c1	60.4%	inactive	inactive	inactive	inactive	inactive	inactive	inactive	inactive	inactive	inactive	inactive	inactive	inactive	inactive	inactive	inactive	inactive	inactive	inactive	Activity (Convolvulaceae [18]): inactive; Activity (Culex pipiens pallens): Active; Activity (Spodoptera litura): inactive; Activity (Oryza sativa [19]): inactive; Activity (Schoenoplectus acutus [20]): inactive; inhibition of growth at 500 ppm (Helminthosporium): 81.2%
